# Columns and labels:
# [1] = Inhibition of calcium channel (unknown origin); set-up: species or system Homo sapiens
# [2] = biological target: Adenosine receptor A2a (Homo sapiens) (UniProt P29274); assay: Inhibition of human adenosine A2A receptor at 10 uM by radioligand binding assay
# Summary of the method: (§1)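 Single-concentration radioligand binding screen (Eurofins Panlabs); IC50 by non-linear least-squares regression; Ki via Cheng-Prusoff from observed IC50, radioligand concentration and historical KD; Hill coefficient reported.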
# [3] = Mutagenicity in Salmonella typhimurium TA100 at 30 to 5000 ug in presence of S9 metabolic activation system for 48 hrs by ames test; type: toxicity, Salmonella enterica subsp. enterica serovar Typhimurium; settings: dose 30-5000 µg
# Summary of the method: (§2)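 Plate incorporation Ames test with S9 from phenobarbital/beta-naphthoflavone-induced male Wistar Han rat liver; 30, 100, 300, 1000, 3000, 5000 µg/plate; triplicate minimal glucose agar plates with trace histidine; 48 h at 37 °C; positive if 2-fold revertant increase over vehicle with dose relation.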
# [4] = biological target: Dual specificity protein kinase CLK2 (Homo sapiens, UniProt P49760); assay: Inhibition of CLK2 (unknown origin) assessed as substrate phosphorylation using coumarin and fluorescein-labeled peptide as substrate incubated for 1 hr by Z'-LYTE kinase assay
# Sequence of Dual specificity protein kinase CLK2 (P49760 whole entry): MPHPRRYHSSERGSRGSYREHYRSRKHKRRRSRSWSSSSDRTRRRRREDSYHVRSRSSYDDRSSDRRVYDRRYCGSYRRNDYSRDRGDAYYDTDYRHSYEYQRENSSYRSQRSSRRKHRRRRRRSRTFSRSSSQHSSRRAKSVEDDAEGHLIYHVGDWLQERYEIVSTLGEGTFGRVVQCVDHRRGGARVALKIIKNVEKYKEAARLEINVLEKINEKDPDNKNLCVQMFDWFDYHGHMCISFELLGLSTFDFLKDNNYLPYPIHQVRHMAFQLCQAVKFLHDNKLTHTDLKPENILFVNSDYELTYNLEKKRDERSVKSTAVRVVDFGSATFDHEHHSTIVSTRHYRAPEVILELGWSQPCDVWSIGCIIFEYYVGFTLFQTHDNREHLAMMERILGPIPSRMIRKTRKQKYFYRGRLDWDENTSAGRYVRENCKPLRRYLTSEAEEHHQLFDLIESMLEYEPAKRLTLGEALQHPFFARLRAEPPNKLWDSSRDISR
# Summary of the method: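 CLK2 Z'-LYTE coupled-enzyme kit format, 10-point titration from DMSO; enzyme, substrate and compound reacted 1 h at ambient temperature; after development solution, read at excitation 400 nm; activity from coumarin 445 nm/fluorescein 520 nm emission ratio.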
# [5] = Mutagenicity in Salmonella typhimurium TA1535 at 30 to 5000 ug in presence of S9 metabolic activation system for 48 hrs by ames test; type: toxicity, Salmonella enterica subsp. enterica serovar Typhimurium; settings: in vitro, dose 30-5000 µg; summary of the method: as §2
# Homo sapiens [6] = species: Homo sapiens; assay: Selectivity of inhibition of human LRRK2 to human CLK2
# Homo sapiens [7] = species: Homo sapiens; assay: Selectivity of inhibition of human LRRK2 to human IRAK4
# [8] = biological target: T1, Leucine-rich repeat serine/threonine-protein kinase 2 (Homo sapiens, UniProt Q5S007, G2019S); assay: Inhibition of human LRRK2 G2019S mutant expressed in human SH-SY5Y cells assessed as inhibition of tetracycline induced LRRK2 phosphorylation at Ser935 residue incubated for 90 mins by MSD assay; type: cell-based
# T1 sequence (Q5S007 whole entry G2019S): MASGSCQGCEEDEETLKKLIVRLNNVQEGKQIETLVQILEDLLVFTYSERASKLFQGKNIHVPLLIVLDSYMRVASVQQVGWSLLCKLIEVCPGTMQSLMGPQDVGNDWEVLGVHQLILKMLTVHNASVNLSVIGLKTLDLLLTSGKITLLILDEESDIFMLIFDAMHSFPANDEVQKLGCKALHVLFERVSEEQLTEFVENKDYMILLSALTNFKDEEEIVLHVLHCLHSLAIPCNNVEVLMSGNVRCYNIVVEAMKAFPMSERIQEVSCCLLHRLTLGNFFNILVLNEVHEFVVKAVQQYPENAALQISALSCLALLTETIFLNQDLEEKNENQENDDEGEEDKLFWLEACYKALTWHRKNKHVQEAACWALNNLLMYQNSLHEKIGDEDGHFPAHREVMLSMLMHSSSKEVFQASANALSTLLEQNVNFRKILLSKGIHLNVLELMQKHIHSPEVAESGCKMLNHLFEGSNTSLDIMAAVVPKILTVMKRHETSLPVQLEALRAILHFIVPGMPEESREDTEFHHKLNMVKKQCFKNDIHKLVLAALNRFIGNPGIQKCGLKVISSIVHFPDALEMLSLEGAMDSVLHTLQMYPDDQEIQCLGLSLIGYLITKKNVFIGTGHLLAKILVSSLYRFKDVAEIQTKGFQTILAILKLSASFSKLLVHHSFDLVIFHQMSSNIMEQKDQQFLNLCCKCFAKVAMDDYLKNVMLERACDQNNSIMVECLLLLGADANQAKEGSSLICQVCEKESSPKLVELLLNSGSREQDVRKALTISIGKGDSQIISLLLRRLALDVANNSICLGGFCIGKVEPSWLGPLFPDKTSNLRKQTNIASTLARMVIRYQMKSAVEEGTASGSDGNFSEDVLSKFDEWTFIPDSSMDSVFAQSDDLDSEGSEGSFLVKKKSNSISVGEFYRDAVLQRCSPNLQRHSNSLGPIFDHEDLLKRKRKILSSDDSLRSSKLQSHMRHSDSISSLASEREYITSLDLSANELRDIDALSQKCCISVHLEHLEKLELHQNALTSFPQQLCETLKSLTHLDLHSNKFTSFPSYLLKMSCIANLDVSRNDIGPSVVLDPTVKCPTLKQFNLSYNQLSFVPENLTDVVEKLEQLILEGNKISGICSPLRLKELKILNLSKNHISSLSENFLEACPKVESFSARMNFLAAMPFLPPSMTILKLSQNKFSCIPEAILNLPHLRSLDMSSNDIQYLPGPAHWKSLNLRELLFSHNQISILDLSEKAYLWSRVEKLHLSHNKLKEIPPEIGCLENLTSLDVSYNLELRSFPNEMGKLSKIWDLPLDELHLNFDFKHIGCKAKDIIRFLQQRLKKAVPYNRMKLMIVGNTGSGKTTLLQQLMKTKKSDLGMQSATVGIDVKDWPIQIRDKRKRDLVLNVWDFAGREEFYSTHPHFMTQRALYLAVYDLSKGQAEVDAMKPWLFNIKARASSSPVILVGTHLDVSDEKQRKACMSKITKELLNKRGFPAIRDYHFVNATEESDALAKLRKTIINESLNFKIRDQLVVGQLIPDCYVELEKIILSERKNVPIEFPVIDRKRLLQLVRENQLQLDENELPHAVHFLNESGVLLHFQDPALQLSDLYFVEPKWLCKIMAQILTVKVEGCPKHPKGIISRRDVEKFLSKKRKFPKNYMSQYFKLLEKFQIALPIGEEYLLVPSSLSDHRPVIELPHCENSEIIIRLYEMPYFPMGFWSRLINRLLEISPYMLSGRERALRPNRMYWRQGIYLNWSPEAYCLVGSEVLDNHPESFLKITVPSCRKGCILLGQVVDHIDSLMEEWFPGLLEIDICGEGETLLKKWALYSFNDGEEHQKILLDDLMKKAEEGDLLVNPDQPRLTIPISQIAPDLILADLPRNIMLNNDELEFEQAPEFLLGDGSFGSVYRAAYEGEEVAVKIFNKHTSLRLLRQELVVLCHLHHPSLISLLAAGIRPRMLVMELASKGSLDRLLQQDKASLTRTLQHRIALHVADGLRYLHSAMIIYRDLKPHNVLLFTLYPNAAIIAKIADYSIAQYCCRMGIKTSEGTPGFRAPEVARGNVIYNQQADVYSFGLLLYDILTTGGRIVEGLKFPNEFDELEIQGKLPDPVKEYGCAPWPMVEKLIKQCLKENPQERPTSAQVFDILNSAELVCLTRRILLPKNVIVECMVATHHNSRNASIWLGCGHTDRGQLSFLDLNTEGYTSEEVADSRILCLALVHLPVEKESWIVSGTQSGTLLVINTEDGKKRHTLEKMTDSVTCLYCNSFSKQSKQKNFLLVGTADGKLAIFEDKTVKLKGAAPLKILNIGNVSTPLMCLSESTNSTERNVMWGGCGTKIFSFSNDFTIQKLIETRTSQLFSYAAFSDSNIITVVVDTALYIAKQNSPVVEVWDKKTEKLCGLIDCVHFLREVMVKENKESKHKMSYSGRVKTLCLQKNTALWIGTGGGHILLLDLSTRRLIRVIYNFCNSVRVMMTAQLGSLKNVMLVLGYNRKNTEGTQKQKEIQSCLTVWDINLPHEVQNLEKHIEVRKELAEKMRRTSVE
# Summary of the method: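 SH-SY5Y neuroblastoma cells carrying LRRK2 G2019S, grown in DMEM/F-12 with GlutaMax, 10% Tet-free FBS, nonessential amino acids and pen-strep at 37 °C, 5% CO2. Expression induced with Tet (2 µg/ml) 48-72 h before treatment. Compound exposure 90 min. Lysates captured on anti-LRRK2-coated MSD plates, probed for pSer935 or total LRRK2 with Sulfo-Tag read-out. IC50 from standard 4P fit of % inhibition.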
# [9] = Intrinsic clearance in po dosed CD rat measured after 120 mins by LC-MS/MS analysis; type: ADME, organism-based; settings: in vivo, 2 h
# [10] = Drug metabolism in human hepatocytes assessed as (R)-2-(1-(4-amino-5-(trifluoromethyl)pyridin-2-yl)pyrrolidin-3-yl)propan-2-ol metabolite formation compound at 0.3 uM and measured after 120 mins by LC-MS/MS analysis; type: ADME, cell-based, Hepatocyte; settings: 2 h
# [11] = biological target: Voltage-gated inwardly rectifying potassium channel KCNH2 (Homo sapiens, UniProt Q12809); assay: Inhibition of human ERG tail current in cells at -80 mV holding potential by PatchXpress automated patch clamp assay; type: toxicity
# Sequence of Voltage-gated inwardly rectifying potassium channel KCNH2 (Q12809 whole entry): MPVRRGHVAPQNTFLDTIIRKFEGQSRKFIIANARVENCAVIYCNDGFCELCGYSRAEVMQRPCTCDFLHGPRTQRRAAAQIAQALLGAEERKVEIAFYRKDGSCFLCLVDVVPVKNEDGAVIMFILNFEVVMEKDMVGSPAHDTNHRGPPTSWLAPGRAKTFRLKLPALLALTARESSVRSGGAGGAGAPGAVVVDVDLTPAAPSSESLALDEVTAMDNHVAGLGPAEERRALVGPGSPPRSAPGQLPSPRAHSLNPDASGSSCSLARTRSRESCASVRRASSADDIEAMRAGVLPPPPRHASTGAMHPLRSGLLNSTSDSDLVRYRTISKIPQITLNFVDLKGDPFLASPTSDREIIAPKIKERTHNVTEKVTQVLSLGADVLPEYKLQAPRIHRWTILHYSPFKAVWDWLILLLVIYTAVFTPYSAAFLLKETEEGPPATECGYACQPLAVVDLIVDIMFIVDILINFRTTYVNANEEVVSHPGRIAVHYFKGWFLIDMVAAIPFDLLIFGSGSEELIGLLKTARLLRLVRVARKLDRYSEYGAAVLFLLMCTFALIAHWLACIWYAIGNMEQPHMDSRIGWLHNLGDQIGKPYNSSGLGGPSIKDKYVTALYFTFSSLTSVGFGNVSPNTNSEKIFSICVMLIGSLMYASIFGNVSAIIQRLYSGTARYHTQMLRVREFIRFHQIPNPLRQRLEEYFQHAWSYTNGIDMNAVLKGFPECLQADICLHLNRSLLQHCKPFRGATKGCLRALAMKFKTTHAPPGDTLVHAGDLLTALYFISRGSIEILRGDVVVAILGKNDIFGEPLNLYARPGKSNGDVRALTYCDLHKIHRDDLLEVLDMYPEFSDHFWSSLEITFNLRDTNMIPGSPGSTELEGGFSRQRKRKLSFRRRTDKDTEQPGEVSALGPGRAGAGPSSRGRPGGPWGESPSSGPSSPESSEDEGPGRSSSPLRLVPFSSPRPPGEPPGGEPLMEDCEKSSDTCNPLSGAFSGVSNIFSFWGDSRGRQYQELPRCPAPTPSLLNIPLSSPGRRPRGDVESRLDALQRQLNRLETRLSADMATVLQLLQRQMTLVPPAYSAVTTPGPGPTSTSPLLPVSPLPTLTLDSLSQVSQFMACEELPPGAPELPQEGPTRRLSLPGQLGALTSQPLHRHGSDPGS
# [12] = Plasma clearance in po dosed CD rat measured after 120 mins by LC-MS/MS analysis; type: ADME, organism-based
# [13] = Brain to plasma permeability coefficient, Kp in CD rat plasma assessed as unbound fraction at 3 to 100 mg/kg, po and measured after 2 hrs by LC/MS/MS analysis; type: ADME, organism-based; settings: in vivo, dose 3-100 mg/kg
# [14] = Plasma clearance in po dosed Beagle dog and measured upto 24 hrs by LC-MS/MS analysis; type: ADME, organism-based, Canis lupus familiaris
# Homo sapiens [15] = species: Homo sapiens; assay: Selectivity ratio, ratio of IC50 for inhibition of CLK2 (unknown origin) to IC50 for inhibition of recombinant human GST20 tagged truncated LRRK2 G2019S mutant
# [16] = In vivo inhibition of LRRK2 in CD rat assessed as reduction in serine 935 phosphorylated LRRK2 in striatum at 10 mg/kg, po and measured after 2 hrs by MSD immunoassay; type: functional
# Summary of the method: (§3)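 Male CD rats (125-150 g) dosed orally with compound suspended in 10% Tween 80 (5 mL/kg) or vehicle, euthanized by CO2 2 h later; striatum dissected, frozen on dry ice; pSer935 LRRK2 measured by MSD immunoassay as pSer935/total LRRK2 ratio, mean ± S.E.M.; one-way ANOVA with Dunnett's post hoc test.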
# [17] = Oral bioavailability in CD rat measured after 120 mins by LC-MS/MS analysis; type: ADME, organism-based; settings: in vivo
# [18] = Intrinsic clearance in po dosed Beagle dog and measured upto 24 hrs by LC-MS/MS analysis; type: ADME, organism-based, Canis lupus familiaris; settings: in vivo
# [19] = biological target: Substance-P receptor (Homo sapiens) (UniProt P25103); assay: Inhibition of human tachykinin NK1 receptor at 10 uM by radioligand binding assay; summary of the method: as §1
# Sequence of Substance-P receptor (Homo sapiens) (P25103 whole entry): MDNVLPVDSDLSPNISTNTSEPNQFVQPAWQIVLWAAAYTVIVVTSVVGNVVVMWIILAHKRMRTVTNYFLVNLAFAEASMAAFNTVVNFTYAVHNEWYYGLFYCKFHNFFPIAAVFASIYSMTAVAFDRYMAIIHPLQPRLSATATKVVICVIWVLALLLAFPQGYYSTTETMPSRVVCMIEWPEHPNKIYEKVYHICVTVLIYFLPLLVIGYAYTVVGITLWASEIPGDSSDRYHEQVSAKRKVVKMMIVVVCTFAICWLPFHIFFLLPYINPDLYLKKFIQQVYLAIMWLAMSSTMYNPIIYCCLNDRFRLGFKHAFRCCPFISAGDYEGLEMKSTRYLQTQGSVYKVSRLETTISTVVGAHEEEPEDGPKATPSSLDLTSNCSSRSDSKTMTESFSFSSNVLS
# Homo sapiens [20] = species: Homo sapiens; assay: Selectivity of inhibition of human LRRK2 to human MINK1
# [21] = In vivo inhibition of LRRK2 in CD rat assessed as reduction in serine 935 phosphorylated LRRK2 in striatum at 100 mg/kg, po and measured after 2 hrs by MSD immunoassay; type: functional; summary of the method: as §3
# [22] = Drug metabolism in rat hepatocytes assessed as (R)-2-(1-(4-amino-5-(trifluoromethyl)pyridin-2-yl)pyrrolidin-3-yl)propan-2-ol metabolite formation compound at 0.3 uM and measured after 120 mins by LC-MS/MS analysis; type: ADME, cell-based, Hepatocyte; settings: 2 h
# [23] = Toxicity in CD rat assessed clinical signs of toxicity at 50 to 100 mg/kg, po BID administered for 4 days; type: organism-based; settings: in vivo, 96 h, dose 50-100 mg/kg, time 4 day
# [24] = biological target: Sodium channel protein type 5 subunit alpha (Homo sapiens, UniProt Q14524); assay: Inhibition of human NaV1.5 expressed in HEK293 by PatchXpress automated patch clamp assay; type: cell-based
# [25] = In vivo inhibition of LRRK2 in CD rat assessed as reduction in serine 935 phosphorylated LRRK2 in striatum at 30 mg/kg, po and measured after 2 hrs by MSD immunoassay; type: functional; summary of the method: as §3
# [26] = Oral bioavailability in Beagle dog and measured upto 24 hrs by LC-MS/MS analysis; type: ADME, organism-based, Canis lupus familiaris; settings: in vivo
# [27] = Mutagenicity in Salmonella typhimurium TA98 at 30 to 5000 ug in presence of S9 metabolic activation system for 48 hrs by ames test; type: toxicity, Salmonella enterica subsp. enterica serovar Typhimurium; settings: dose 30-5000 µg; summary of the method: as §2
# [28] = MRT in po dosed Beagle dog and measured upto 24 hrs by LC-MS/MS analysis; type: ADME, organism-based, Canis lupus familiaris; settings: in vivo
# Cavia porcellus = species: Cavia porcellus; assay: Inhibition of guinea pig adenosine transporter at 1 uM by radioligand binding assay; summary of the method: as §1
# [29] = In vivo inhibition of LRRK2 in CD rat assessed as reduction in serine 935 phosphorylated LRRK2 in striatum at 3 mg/kg, po and measured after 2 hrs by MSD immunoassay; type: functional; summary of the method: as §3
# [30] = Toxicity in CD rat assessed micronucleus induction in bone marrow at 50 to 100 mg/kg, po BID administered for 4 days; type: organism-based; settings: in vivo, 96 h, dose 50-100 mg/kg, time 4 day
# [31] = test system: P-gp (rat Mdr1a) (Homo sapiens); assay: Substrate activity at P-gp (unknown origin) expressed in LLC-PK1 cells transfected with rat Mdr1a assessed as apparent permeability at 0.1 uM incubated for 3 hrs by LC-MSMS analysis; type: ADME, cell-based
# [32] = biological target: T2, Adenosine receptor A1 (Homo sapiens) (UniProt P30542); assay: Inhibition of human adenosine A1 receptor at 10 uM by radioligand binding assay; summary of the method: as §1
# T2 sequence (whole entry): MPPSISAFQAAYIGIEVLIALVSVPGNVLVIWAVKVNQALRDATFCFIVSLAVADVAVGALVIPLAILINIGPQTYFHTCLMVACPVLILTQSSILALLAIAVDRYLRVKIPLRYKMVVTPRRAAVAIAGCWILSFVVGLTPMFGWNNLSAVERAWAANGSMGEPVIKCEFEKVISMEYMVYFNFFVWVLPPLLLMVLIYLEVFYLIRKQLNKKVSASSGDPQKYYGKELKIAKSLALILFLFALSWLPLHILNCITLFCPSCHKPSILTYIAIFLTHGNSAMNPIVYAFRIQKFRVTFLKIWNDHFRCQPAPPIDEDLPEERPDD
# [33] = MRT in po dosed CD rat measured after 120 mins by LC-MS/MS analysis; type: ADME, organism-based; settings: in vivo
# [34] = biological target: T1, Leucine-rich repeat serine/threonine-protein kinase 2; assay: Inhibition of recombinant human GST20 tagged truncated LRRK2 G2019S mutant assessed as substrate phosphorylation preincubated for 15 mins followed by substrate addition and measured after 90 mins using fluorescein-labeled LRRK2tide as substrate in presence of ATP by TR-FRET based Lanthascreen kinase activity assay
# Summary of the method: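 Enzyme 1.25 nM in 50 mM Tris pH 8.5, 10 mM MgCl2, 0.01% Brij-35, 1 mM EGTA, 2 mM DTT, 0.05 mM orthovanadate. Compound (top 9.99 µM in DMSO, ten-point serial dilution) preincubated 15 min at RT. […] Stopped with EDTA plus 2 nM Tb anti-pERM, 1 h RT. 520/495 nm ratio read. IC50 from 4-parameter logistic fit, mean of several runs.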
# Sequence of Adenosine receptor A2a (Homo sapiens) (P29274 whole entry): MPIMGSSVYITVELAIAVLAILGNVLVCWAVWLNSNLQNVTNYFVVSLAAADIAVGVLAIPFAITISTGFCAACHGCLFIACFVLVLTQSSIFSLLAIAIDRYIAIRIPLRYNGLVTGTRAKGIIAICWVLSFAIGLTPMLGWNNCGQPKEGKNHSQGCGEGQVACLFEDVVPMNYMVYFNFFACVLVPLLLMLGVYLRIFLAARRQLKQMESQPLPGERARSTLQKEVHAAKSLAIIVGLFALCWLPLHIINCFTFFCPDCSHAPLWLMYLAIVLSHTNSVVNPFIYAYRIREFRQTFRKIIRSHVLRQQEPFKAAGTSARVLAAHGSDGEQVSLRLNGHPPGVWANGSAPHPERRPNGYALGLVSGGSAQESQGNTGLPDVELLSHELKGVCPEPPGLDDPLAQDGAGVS
compound,measurement,setting,value
Cn1cc(-c2cccc(C(=O)Nc3cc(N4CC[C@@H](C(C)(C)O)C4)ncc3C(F)(F)F)n2)cn1,IC50,[1],21.8 µM
same,inhibition,[2],> 50%
same,Activity,[3],Non-Toxic
same,IC50,[4],0.063 µM
same,Activity,[5],Non-Toxic
same,Selectivity ratio,Homo sapiens [6],> 100
same,Selectivity ratio,Homo sapiens [7],> 100
same,IC50,[8],0.0025 µM
same,CL,[9],5722 mL/min/kg
same,Drug metabolism,[10],Metabolite_Detected
same,IC50,[11],7.6 µM
same,CL/F,[12],10 mL/min/kg
same,Kp,[13],0.6
same,CL/F,[14],15 mL/min/kg
same,Ratio IC50,Homo sapiens [15],63
same,inhibition in vivo at 10 mg/kg,[16],13%
same,bioavailability,[17],16%
same,CL,[18],14531 mL/min/kg
same,inhibition,[19],> 50%
same,Selectivity ratio,Homo sapiens [20],> 100
same,inhibition in vivo at 100 mg/kg,[21],56%
same,Drug metabolism,[22],Metabolite_Detected
same,Activity,[23],Non-Toxic
same,IC50,[24],29.9 µM
same,inhibition in vivo at 30 mg/kg,[25],35%
same,bioavailability,[26],43%
same,Activity,[27],Non-Toxic
same,MRT,[28],3.6 h
same,inhibition,Cavia porcellus,> 50%
same,inhibition in vivo at 3 mg/kg,[29],2%
same,Activity,[30],Non-Toxic
same,"Papp at 3 h, 0.1 µM",[31],35 ×10⁻⁶ cm/s
same,inhibition,[32],> 50%
same,MRT,[33],5.2 h
same,IC50,[34],0.001 µM
